Values belong to the compound of their own block, whether it stands above or below them.
What was measured:
[1] = target: T1, Vesicular acetylcholine transporter (Homo sapiens, UniProt Q16572); assay: Displacement of [3H]vesamicol from human vesicular acetylcholine transporter expressed in rat PC12 cells by liquid scintillation spectrometry; assay type: cell-based, PC-12
T1 sequence (Q16572 whole entry): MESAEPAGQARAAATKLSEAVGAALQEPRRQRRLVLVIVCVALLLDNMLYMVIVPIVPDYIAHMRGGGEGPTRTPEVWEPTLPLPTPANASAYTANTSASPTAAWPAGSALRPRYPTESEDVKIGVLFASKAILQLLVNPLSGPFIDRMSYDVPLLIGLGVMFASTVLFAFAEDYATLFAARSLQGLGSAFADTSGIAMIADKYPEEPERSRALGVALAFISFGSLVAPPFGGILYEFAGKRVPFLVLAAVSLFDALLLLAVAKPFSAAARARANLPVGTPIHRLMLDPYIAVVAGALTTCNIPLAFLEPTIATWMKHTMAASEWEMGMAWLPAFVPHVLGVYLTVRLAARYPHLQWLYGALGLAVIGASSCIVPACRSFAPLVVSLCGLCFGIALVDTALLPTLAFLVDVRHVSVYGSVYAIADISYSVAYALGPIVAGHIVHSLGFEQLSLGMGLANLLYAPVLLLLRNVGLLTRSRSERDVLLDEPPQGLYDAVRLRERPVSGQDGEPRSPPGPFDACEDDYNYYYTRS

[2] = target: Sigma non-opioid intracellular receptor 1 (Cavia porcellus, UniProt Q60492); assay: Displacement of [3H](+)-pentazocine from sigma1 receptor in guinea pig brain membrane by liquid scintillation counting; assay type: cell membranes
Sequence of Sigma non-opioid intracellular receptor 1 (Q60492 whole entry): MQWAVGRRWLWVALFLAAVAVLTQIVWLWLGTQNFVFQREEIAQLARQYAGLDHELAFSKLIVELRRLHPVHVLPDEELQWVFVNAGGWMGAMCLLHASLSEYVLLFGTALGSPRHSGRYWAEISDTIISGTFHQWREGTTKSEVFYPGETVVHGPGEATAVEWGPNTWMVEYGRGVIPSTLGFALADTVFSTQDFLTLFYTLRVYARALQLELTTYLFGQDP

[3] = Displacement of [3H]DTG from sigma2 receptor in rat liver membrane; assay type: cell membranes
Outline: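 Rat liver membrane homogenate (~300 μg protein) incubated 2 h at room temperature with ~5 nM [3H]DTG plus 1 μM (+)-pentazocine to mask σ1 sites. Haloperidol 10 μM defines nonspecific binding. Filtered and counted.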

[4] = Selectivity ratio of Ki for human vesicular acetylcholine transporter to Ki for sigma1 receptor in guinea pig brain membrane; assay type: cell membranes
Lung [5] = assay: Drug uptake in Sprague-Dawley rat lung at 25 to 35 uCi, iv after 5 mins postinjection by […]; assay type: ADME, organism-based; details: in vivo
Outline: (§1)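 Mature male Sprague-Dawley rats (250–400 g) under 2–3% isoflurane got 25–35 μCi tracer in 100–150 μL saline via tail vein. Groups of at least 4 were euthanized at 5 min, 30 min, 1 h or 2 h. Brain was dissected into regions, and tissues were weighed and gamma counted against an injectate standard. Values are %ID/g, mean ± SD.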

Lung [6] = assay: Drug uptake in Sprague-Dawley rat lung at 25 to 35 uCi, iv after 30 mins postinjection by […]; assay type: ADME, organism-based; details: in vivo, 0.5 h; outline: as §1
Lung [7] = assay: Drug uptake in Sprague-Dawley rat lung at 25 to 35 uCi, iv after 1 hr postinjection by […]; assay type: ADME, organism-based; details: in vivo; outline: as §1
Lung [8] = assay: Drug uptake in Sprague-Dawley rat lung at 25 to 35 uCi, iv after 2 hrs postinjection by […]; assay type: ADME, organism-based; details: in vivo; outline: as §1
Heart [9] = assay: Drug uptake in Sprague-Dawley rat heart at 25 to 35 uCi, iv after 5 mins postinjection by […]; assay type: ADME, organism-based; details: in vivo; outline: as §1
Heart [10] = assay: Drug uptake in Sprague-Dawley rat heart at 25 to 35 uCi, iv after 30 mins postinjection by […]; assay type: ADME, organism-based; details: in vivo, 0.5 h; outline: as §1
Heart [11] = assay: Drug uptake in Sprague-Dawley rat heart at 25 to 35 uCi, iv after 1 hr postinjection by […]; assay type: ADME, organism-based; details: in vivo; outline: as §1
Heart [12] = assay: Drug uptake in Sprague-Dawley rat heart at 25 to 35 uCi, iv after 2 hrs postinjection by […]; assay type: ADME, organism-based; details: in vivo; outline: as §1
Muscle tissue [13] = assay: Drug uptake in Sprague-Dawley rat muscle at 25 to 35 uCi, iv after 5 mins postinjection by […]; assay type: ADME, organism-based; details: in vivo; outline: as §1
Muscle tissue [14] = assay: Drug uptake in Sprague-Dawley rat muscle at 25 to 35 uCi, iv after 30 mins postinjection by […]; assay type: ADME, organism-based; details: in vivo, 0.5 h; outline: as §1
Muscle tissue [15] = assay: Drug uptake in Sprague-Dawley rat muscle at 25 to 35 uCi, iv after 1 hr postinjection by […]; assay type: ADME, organism-based; details: in vivo; outline: as §1
Muscle tissue [16] = assay: Drug uptake in Sprague-Dawley rat muscle at 25 to 35 uCi, iv after 2 hrs postinjection by […]; assay type: ADME, organism-based; details: in vivo; outline: as §1
[17] = Drug uptake in Sprague-Dawley rat fat at 25 to 35 uCi, iv after 5 mins postinjection by […]; assay type: ADME, organism-based, Adipose tissue; details: in vivo; outline: as §1
[18] = Drug uptake in Sprague-Dawley rat fat at 25 to 35 uCi, iv after 30 mins postinjection by […]; assay type: ADME, organism-based, Adipose tissue; details: in vivo, 0.5 h; outline: as §1
[19] = Drug uptake in Sprague-Dawley rat fat at 25 to 35 uCi, iv after 1 hr postinjection by […]; assay type: ADME, organism-based, Adipose tissue; details: in vivo; outline: as §1
[20] = Drug uptake in Sprague-Dawley rat fat at 25 to 35 uCi, iv after 2 hrs postinjection by […]; assay type: ADME, organism-based, Adipose tissue; details: in vivo; outline: as §1
Liver [21] = assay: Drug uptake in Sprague-Dawley rat liver at 25 to 35 uCi, iv after 5 mins postinjection by […]; assay type: ADME, organism-based; details: in vivo; outline: as §1
Liver [22] = assay: Drug uptake in Sprague-Dawley rat liver at 25 to 35 uCi, iv after 30 mins postinjection by […]; assay type: ADME, organism-based; details: in vivo, 0.5 h; outline: as §1
Liver [23] = assay: Drug uptake in Sprague-Dawley rat liver at 25 to 35 uCi, iv after 1 hr postinjection by […]; assay type: ADME, organism-based; details: in vivo; outline: as §1
Liver [24] = assay: Drug uptake in Sprague-Dawley rat liver at 25 to 35 uCi, iv after 2 hrs postinjection by […]; assay type: ADME, organism-based; details: in vivo; outline: as §1
Kidney [25] = assay: Drug uptake in Sprague-Dawley rat kidney at 25 to 35 uCi, iv after 5 mins postinjection by […]; assay type: ADME, organism-based; details: in vivo; outline: as §1
Kidney [26] = assay: Drug uptake in Sprague-Dawley rat kidney at 25 to 35 uCi, iv after 30 mins postinjection by […]; assay type: ADME, organism-based; details: in vivo, 0.5 h; outline: as §1
Kidney [27] = assay: Drug uptake in Sprague-Dawley rat kidney at 25 to 35 uCi, iv after 1 hr postinjection by […]; assay type: ADME, organism-based; details: in vivo; outline: as §1
Kidney [28] = assay: Drug uptake in Sprague-Dawley rat kidney at 25 to 35 uCi, iv after 2 hrs postinjection by […]; assay type: ADME, organism-based; details: in vivo; outline: as §1
Bone [29] = assay: Drug uptake in Sprague-Dawley rat bone at 25 to 35 uCi, iv after 5 mins postinjection by […]; assay type: ADME, organism-based, Bone element; details: in vivo; outline: as §1
Bone [30] = assay: Drug uptake in Sprague-Dawley rat bone at 25 to 35 uCi, iv after 30 mins postinjection by […]; assay type: ADME, organism-based, Bone element; details: in vivo, 0.5 h; outline: as §1
Bone [31] = assay: Drug uptake in Sprague-Dawley rat bone at 25 to 35 uCi, iv after 1 hr postinjection by […]; assay type: ADME, organism-based, Bone element; details: in vivo; outline: as §1
Bone [32] = assay: Drug uptake in Sprague-Dawley rat bone at 25 to 35 uCi, iv after 2 hrs postinjection by […]; assay type: ADME, organism-based, Bone element; details: in vivo; outline: as §1
Brain [33] = assay: Drug uptake in Sprague-Dawley rat brain at 25 to 35 uCi, iv after 5 mins postinjection by […]; assay type: ADME, organism-based; details: in vivo; outline: as §1
Brain [34] = assay: Drug uptake in Sprague-Dawley rat brain at 25 to 35 uCi, iv after 30 mins postinjection by […]; assay type: ADME, organism-based; details: in vivo, 0.5 h; outline: as §1
Brain [35] = assay: Drug uptake in Sprague-Dawley rat brain at 25 to 35 uCi, iv after 1 hr postinjection by […]; assay type: ADME, organism-based; details: in vivo; outline: as §1
Brain [36] = assay: Drug uptake in Sprague-Dawley rat brain at 25 to 35 uCi, iv after 2 hrs postinjection by […]; assay type: ADME, organism-based; details: in vivo; outline: as §1
Blood [37] = assay: Drug uptake in Sprague-Dawley rat blood at 25 to 35 uCi, iv after 5 mins postinjection by […]; assay type: ADME, organism-based; details: in vivo; outline: as §1
Blood [38] = assay: Drug uptake in Sprague-Dawley rat blood at 25 to 35 uCi, iv after 30 mins postinjection by […]; assay type: ADME, organism-based; details: in vivo, 0.5 h; outline: as §1
Blood [39] = assay: Drug uptake in Sprague-Dawley rat blood at 25 to 35 uCi, iv after 1 hr postinjection by […]; assay type: ADME, organism-based; details: in vivo; outline: as §1

Ki [1]: 0.48 nM
SMILES: O=C(c1ccc([N+](=O)[O-])cc1)C1CCN([C@@H]2Cc3ccccc3C[C@H]2O)CC1 (racemic)

Ki [1]: 4.3 nM
Ki [2]: 220 nM
Ki [3]: 320 nM
Ratio Ki [4]: 51
SMILES: O=C(c1ccccc1)C1CCN([C@@H]2Cc3ccccc3C[C@H]2O)CC1 (racemic)

Ki [1]: 10.7 nM
Ki [2]: 30.6 nM
Ki [3]: 18.5 nM
SMILES: O[C@@H]1CC[C@H](OCc2ccc(F)cc2)C[C@H]1N1CCC(c2ccccc2)CC1

SMILES: O[C@@H]1CCCC[C@H]1N1CCC(c2ccccc2)CC1 [VESAMICOL]
Ki [3]: 34.5 nM

Ki [1]: 0.25 nM
Ki [2]: 298 nM
Ki [3]: 593 nM
Ratio Ki [4]: 1190
SMILES: O=C(c1ccc(Br)cc1)C1CCN([C@@H]2Cc3ccccc3C[C@H]2O)CC1 (racemic)

Kd [1]: 3 nM
SMILES: NCC1(c2ccccc2)CCN([C@@H]2Cc3c(I)cccc3C[C@H]2O)CC1

Drug uptake (Lung [5]): 1.389 % ID/g
Drug uptake (Lung [6]): 0.553 % ID/g
Drug uptake (Lung [7]): 0.346 % ID/g
Drug uptake (Lung [8]): 0.223 % ID/g
Drug uptake (Heart [9]): 0.328 % ID/g
Drug uptake (Heart [10]): 0.141 % ID/g
Drug uptake (Heart [11]): 0.094 % ID/g
Drug uptake (Heart [12]): 0.056 % ID/g
Drug uptake (Muscle tissue [13]): 0.079 % ID/g
Drug uptake (Muscle tissue [14]): 0.071 % ID/g
Drug uptake (Muscle tissue [15]): 0.076 % ID/g
Drug uptake (Muscle tissue [16]): 0.047 % ID/g
Drug uptake [17]: 0.088 % ID/g
Drug uptake [18]: 0.177 % ID/g
Drug uptake [19]: 0.196 % ID/g
Drug uptake [20]: 0.173 % ID/g
Drug uptake (Liver [21]): 1.939 % ID/g
Drug uptake (Liver [22]): 1.504 % ID/g
Drug uptake (Liver [23]): 1.402 % ID/g
Drug uptake (Liver [24]): 1.188 % ID/g
Drug uptake (Kidney [25]): 1.644 % ID/g
Drug uptake (Kidney [26]): 1.042 % ID/g
Drug uptake (Kidney [27]): 0.99 % ID/g
Drug uptake (Kidney [28]): 0.853 % ID/g
Drug uptake (Bone [29]): 0.307 % ID/g
Drug uptake (Bone [30]): 0.445 % ID/g
Drug uptake (Bone [31]): 0.623 % ID/g
Drug uptake (Bone [32]): 0.739 % ID/g
Drug uptake (Brain [33]): 0.606 % ID/g
Drug uptake (Brain [34]): 0.153 % ID/g
Drug uptake (Brain [35]): 0.095 % ID/g
Drug uptake (Brain [36]): 0.059 % ID/g
Drug uptake (Blood [37]): 0.122 % ID/g
Drug uptake (Blood [38]): 0.071 % ID/g
Drug uptake (Blood [39]): 0.043 % ID/g
SMILES: O=C(c1ccc([18F])cc1)C1CCN([C@@H]2Cc3ccccc3C[C@H]2O)CC1 (racemic)

From ChEMBL document CHEMBL1140914, “Synthesis and in vitro and in vivo evaluation of 18F-labeled positron emission tomography (PET) ligands for imaging the vesicular acetylcholine transporter” (J Med Chem, 2009)
